Data: ChEMBL document CHEMBL3352189 (J Med Chem, 2014)
Converted amounts (≈) assume the structure as drawn. The source made the active and inactive calls. No cut-off for these calls is given here.

Key:
Cytochrome P450 2C19 = Cytochrome P450 2C19 (Homo sapiens, UniProt P33261); assay: Inhibition of human CYP2C19 at 10 uM; assay type: ADME; details: 10 µM
[1] = Permeability at pH 7.4 by PAMPA assay; assay type: ADME
[2] = test system: Venezuelan equine encephalitis virus; assay: Antiviral activity against Venezuelan equine encephalitis virus TC83 infected in Vero 76 cells assessed as reduction in virus-induced cytopathic effect after 2 days by Celltiter-Glo reagent based assay; assay type: functional, organism-based; details: TC83, Vero 76, 48 h
[3] = Cytotoxicity against african green monkey Vero 76 cells after 3 days by Celltiter-Glo reagent based assay; assay type: cell-based; details: chlorocebus sabaeus, vero 76, 72 h
In short: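 Vero 76 cells were seeded overnight at 12 000/well and given an 8-point 2-fold compound series (20 mM DMSO stock) in EMEM/10% FBS with no virus. Viability was read by CellTiter-Glo after 3 days relative to untreated cells. Run in duplicate; CC50 from a four-parameter logistic or sigmoidal fit.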

[4] = test system: Venezuelan equine encephalitis virus; assay: Antiviral activity against Venezuelan equine encephalitis virus V3526 infected in Vero 76 cells assessed as reduction in virus-induced cytopathic effect after 2 days by Celltiter-Glo reagent based assay; assay type: functional, organism-based; details: V3526, Vero 76, 48 h
[5] = test system: Venezuelan equine encephalitis virus; assay: Antiviral activity against Venezuelan equine encephalitis virus TrD infected in Vero 76 cells assessed as reduction in virus-induced cytopathic effect after 2 days by Celltiter-Glo reagent based assay; assay type: functional, organism-based; details: Vero 76, 48 h
[6] = test system: Venezuelan equine encephalitis virus; assay: Antiviral activity against Venezuelan equine encephalitis virus TC83 infected in Vero 76 cells assessed as reduction in viral titer at 1 uM by crystal violet staining based microplaque assay relative to untreated control; assay type: functional
[7] = test system: Venezuelan equine encephalitis virus; assay: Antiviral activity against Venezuelan equine encephalitis virus TrD infected in Vero 76 cells assessed as reduction in viral titer at 5 uM by crystal violet staining based microplaque assay relative to untreated control; assay type: functional, organism-based
[8] = Aqueous solubility in PBS buffer; assay type: physicochemical
In short: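 Solubility measured in 1× PBS at pH 7.4.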

[9] = Selectivity index, ratio of CC50 for african green monkey Vero 76 cells to EC50 for Venezuelan equine encephalitis virus TC83; assay type: toxicity, cell-based; details: read-out: Ratio CC50/EC50
[10] = test system: Venezuelan equine encephalitis virus; assay: Antiviral activity against Venezuelan equine encephalitis virus TrD infected in Vero 76 cells assessed as reduction in viral titer at 1 uM by crystal violet staining based microplaque assay relative to untreated control; assay type: functional
[11] = test system: Venezuelan equine encephalitis virus; assay: Antiviral activity against Venezuelan equine encephalitis virus TrD infected in Vero 76 cells assessed as reduction in viral titer at 0.5 uM by crystal violet staining based microplaque assay relative to untreated control; assay type: functional, organism-based
[12] = test system: Venezuelan equine encephalitis virus; assay: Antiviral activity against Venezuelan equine encephalitis virus TC83 infected in Vero 76 cells assessed as reduction in viral titer by crystal violet staining based microplaque assay relative to untreated control; assay type: functional, organism-based; details: TC83, Vero 76
CYP2D6 = CYP2D6 (Homo sapiens, UniProt P10635); assay: Inhibition of human CYP2D6 at 10 uM; assay type: ADME
Sequence of CYP2D6 (P10635 whole entry): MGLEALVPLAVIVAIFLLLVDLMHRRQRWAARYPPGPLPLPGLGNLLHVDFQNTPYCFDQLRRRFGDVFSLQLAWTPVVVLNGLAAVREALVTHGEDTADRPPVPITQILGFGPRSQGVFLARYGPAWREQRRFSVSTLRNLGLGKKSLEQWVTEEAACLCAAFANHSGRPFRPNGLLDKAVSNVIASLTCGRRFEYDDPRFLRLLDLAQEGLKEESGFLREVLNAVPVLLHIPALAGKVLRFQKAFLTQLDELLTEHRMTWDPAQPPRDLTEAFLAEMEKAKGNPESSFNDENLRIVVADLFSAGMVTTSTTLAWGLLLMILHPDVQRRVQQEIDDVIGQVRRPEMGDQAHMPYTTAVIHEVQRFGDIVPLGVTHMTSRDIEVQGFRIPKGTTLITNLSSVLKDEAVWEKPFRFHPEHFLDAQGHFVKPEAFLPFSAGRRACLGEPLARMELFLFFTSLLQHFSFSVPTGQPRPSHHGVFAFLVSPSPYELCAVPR

Sequence of Cytochrome P450 2C19 (P33261 whole entry): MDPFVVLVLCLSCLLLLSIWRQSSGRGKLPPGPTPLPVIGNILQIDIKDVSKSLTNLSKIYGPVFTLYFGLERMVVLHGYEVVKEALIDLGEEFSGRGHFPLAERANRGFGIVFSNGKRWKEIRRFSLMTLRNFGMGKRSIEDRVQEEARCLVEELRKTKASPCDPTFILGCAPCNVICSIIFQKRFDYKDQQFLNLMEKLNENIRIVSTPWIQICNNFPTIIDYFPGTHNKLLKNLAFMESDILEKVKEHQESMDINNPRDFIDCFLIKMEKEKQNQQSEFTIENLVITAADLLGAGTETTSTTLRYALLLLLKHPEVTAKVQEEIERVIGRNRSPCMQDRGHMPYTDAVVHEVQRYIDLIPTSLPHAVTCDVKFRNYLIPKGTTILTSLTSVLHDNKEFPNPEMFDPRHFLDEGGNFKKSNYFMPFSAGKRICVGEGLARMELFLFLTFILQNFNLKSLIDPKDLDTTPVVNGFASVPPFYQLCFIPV

Row | SMILES | EC50 [2] [µM] | CC50 [3] [µM] | selectivity ratio [9] | further results
1 | Cc1c(OCC(F)(F)F)ccnc1C[S+]([O-])c1nc2ccccc2[nH]1 (configuration not stated) [LANSOPRAZOLE] |  |  |  | inhibition (INH) (Cytochrome P450 2C19): 86%
2 | Cn1c(=O)c2[nH]cnc2n(C)c1=O.O [THEOPHYLLINE] |  |  |  | permeability [1]: 0.32 ×10⁻⁶ cm/s
3 | CCN1CCN(Cc2nc3ccc([N+](=O)[O-])cc3c(=O)n2-c2ccccc2F)CC1 | 0.8 | > 50 |  | EC50 [4]: 0.3 µM; EC50 [5]: 0.6 µM; fold change (FC) [6]: 3; inhibition [7]: Active; solubility [8]: > 122 µg/mL
4 | COc1ccc(NC(=O)c2cc([N+](=O)[O-])ccc2/N=C2\CN(C)CCN2C)cc1 | 0.04 | > 50 | > 1250 | EC50 [4]: 0.02 µM; EC50 [5]: 0.05 µM; fold change (FC) [6]: 16000000; inhibition [7]: Active; inhibition [10]: Active; inhibition [11]: Active; EC50 [12]: 0.17 µM; solubility [8]: 105.6 µg/mL (≈ 266 µM)
5 | C=C[C@H]1C[N@@]2CC[C@H]1C[C@@H]2[C@@H](O)c1ccnc2ccc(OC)cc12 [QUINIDINE] |  |  |  | inhibition at 10 µM (CYP2D6): 88%
6 | CCN1CCN(Cc2nc3ccc([N+](=O)[O-])cc3c(=O)n2-c2ccc(F)cc2)CC1 | 0.8 | > 50 | > 62.5 | 
7 | O=c1c2cc([N+](=O)[O-])ccc2nc(CN2CCNCC2)n1-c1ccsc1 | 1.4 | > 50 | > 35.7 | 
8 | CN1CCN(C)/C(=N/c2ccc(C#N)cc2C(=O)Nc2ccccc2F)C1 | 3.7 | > 50 | > 13.5 | 
9 | O=c1c2cc([N+](=O)[O-])ccc2nc(CN2CCCNCC2)n1-c1ccccc1 | 0.9 | > 50 | > 55.6 | 
10 | CN1CCN(C)/C(=N/c2ccc([N+](=O)[O-])cc2C(=O)Nc2ccc(F)cc2)C1 | 0.09 | > 50 | > 556 | 
11 | CCN1CCN(Cc2nc3ccc(I)cc3c(=O)n2-c2ccccc2)CC1 | 17.1 | > 50 | > 2.9 | 
12 | COC(=O)c1ccc(/N=C2\CN(C)CCN2C)c(C(=O)Nc2ccccc2)c1 | 2 | > 50 | > 25 | 
